In ChEMBL document CHEMBL3526138, “Excretion and metabolism of milnacipran in humans after oral administration of milnacipran hydrochloride” (Drug Metab Dispos, 2012):

Experiments:
[1] = Drug excretion in monkey urine at 60 mg/kg, po; assay type: ADME, organism-based, Macaca mulatta; design: dose 60 mg/kg, route oral; details: rhesus monkey, read-out: Drug excretion
[2] = test system: Homo sapiens; test: Total drug excretion in human at 100 mg, po up to 72 hrs by liquid scintillation counting analysis; assay type: ADME, organism-based; details: in vivo
In short: (§1)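 Mass balance after single oral 100 mg [14C] dose to healthy males: cumulative urinary plus fecal radioactivity (LSC; feces combusted first) as % of dose per subject, urine and feces collected in timed intervals to 120 h.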

[3] = Drug excretion in human feces at 100 mg, po up to 48 hrs by liquid scintillation counting analysis; assay type: ADME, organism-based; details: in vivo
In short: (§2)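 Feces pooled into 24-h collections to 120 h after oral 100 mg [14C] dose, frozen -80°C, homogenised in water. Triplicate weighed aliquots combusted in sample oxidizer, counted by LSC 5 min. Excreted amount = concentration × sample weight, expressed as % of dosed radioactivity and summed cumulatively per subject.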

[4] = test system: Homo sapiens; test: Total drug excretion in human at 100 mg, po up to 12 hrs by liquid scintillation counting analysis; assay type: ADME, organism-based; details: in vivo; in short: as §1
[5] = test system: Homo sapiens; test: Cmax in human assessed as radioactivity at 100 mg, po by liquid scintillation counting analysis; assay type: ADME, organism-based; design: dose 100 mg, route oral; details: in vivo
In short: (§3)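 Healthy males given single oral [14C] milnacipran hydrochloride (100 μCi; 1 μCi/mg) after breakfast. Blood drawn into chilled K3EDTA tubes pre-dose to 120 h, plasma spun ≥2,500 g 10 min 4°C and frozen -80°C. Radioactivity counted by LSC for 5 min, converted to ng equivalent/mL via specific activity. Parameters by non-compartmental analysis; subjects without emesis.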

[6] = test system: Homo sapiens; test: AUC (0 to t) in human assessed as radioactivity at 100 mg, po by liquid scintillation counting analysis; assay type: ADME, organism-based, Plasma; details: in vivo; in short: as §3
[7] = test system: Homo sapiens; test: Total drug excretion in human at 100 mg, po up to 120 hrs by liquid scintillation counting analysis; assay type: ADME, organism-based; details: in vivo; in short: as §1
[8] = test system: Homo sapiens; test: Total drug excretion in human at 100 mg, po up to 144 hrs by liquid scintillation counting analysis; assay type: ADME, organism-based; details: in vivo
[9] = test system: Homo sapiens; test: Tmax in human assessed as radioactivity at 100 mg, po by liquid scintillation counting analysis; assay type: ADME, organism-based; details: in vivo; in short: as §3
[10] = Drug excretion in human feces at 100 mg, po up to 144 hrs by liquid scintillation counting analysis; assay type: ADME, organism-based; details: in vivo
[11] = test system: Homo sapiens; test: Total drug excretion in human at 100 mg, po up to 48 hrs by liquid scintillation counting analysis; assay type: ADME, organism-based; details: in vivo; in short: as §1
[12] = Drug excretion in human urine at 100 mg, po up to 48 hrs by liquid scintillation counting analysis; assay type: ADME, organism-based; details: in vivo
In short: (§4)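 Urine pooled at 0-4, 4-8, 8-12, 12-24 h, then daily intervals to 120 h after single oral 100 mg [14C] milnacipran hydrochloride; frozen -80°C and counted by LSC. Excreted amount = concentration × volume, given as % of dosed radioactivity, summed cumulatively per subject.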

[13] = test system: Homo sapiens; test: Total drug excretion in human at 100 mg, po up to 96 hrs by liquid scintillation counting analysis; assay type: ADME, organism-based; details: in vivo; in short: as §1
[14] = test system: Homo sapiens; test: Total drug excretion in human at 100 mg, po up to 24 hrs by liquid scintillation counting analysis; assay type: ADME, organism-based; details: in vivo; in short: as §1
[15] = test system: Homo sapiens; test: Total drug excretion in human at 100 mg, po up to 8 hrs by liquid scintillation counting analysis; assay type: ADME, organism-based; details: in vivo; in short: as §1
[16] = Drug excretion in human feces at 100 mg, po up to 120 hrs by liquid scintillation counting analysis; assay type: ADME, organism-based; details: in vivo; in short: as §2
[17] = Drug excretion in rat urine at 100 mg/kg, po; assay type: ADME, organism-based; design: dose 100 mg/kg, route oral; details: read-out: Drug excretion
[18] = Drug excretion in human urine at 100 mg, po up to 72 hrs by liquid scintillation counting analysis; assay type: ADME, organism-based; details: in vivo; in short: as §4
[19] = Drug excretion in human urine at 100 mg, po up to 4 hrs by liquid scintillation counting analysis; assay type: ADME, organism-based; details: in vivo; in short: as §4
[20] = test system: Homo sapiens; test: AUC (0 to infinity) in human assessed as radioactivity at 100 mg, po by liquid scintillation counting analysis; assay type: ADME, organism-based, Plasma; design: dose 100 mg, route oral, time infinity; details: in vivo; in short: as §3
[21] = Drug excretion in human urine at 100 mg, po up to 120 hrs by liquid scintillation counting analysis; assay type: ADME, organism-based; details: in vivo; in short: as §4
[22] = test system: Homo sapiens; test: Half life in human assessed as radioactivity at 100 mg, po by liquid scintillation counting analysis; assay type: ADME, organism-based; details: in vivo; in short: as §3
[23] = test system: Homo sapiens; test: Total drug excretion in human at 100 mg, po up to 4 hrs by liquid scintillation counting analysis; assay type: ADME, organism-based; details: in vivo; in short: as §1
[24] = Drug excretion in human urine at 100 mg, po up to 144 hrs by liquid scintillation counting analysis; assay type: ADME, organism-based; details: in vivo
[25] = Drug excretion in human urine at 100 mg, po up to 24 hrs by liquid scintillation counting analysis; assay type: ADME, organism-based; details: in vivo; in short: as §4
[26] = Drug excretion in human feces at 100 mg, po up to 72 hrs by liquid scintillation counting analysis; assay type: ADME, organism-based; details: in vivo; in short: as §2
[27] = Drug excretion in human feces at 100 mg, po up to 96 hrs by liquid scintillation counting analysis; assay type: ADME, organism-based; details: in vivo; in short: as §2
[28] = Drug excretion in mouse urine at 100 mg/kg, po; assay type: ADME, organism-based; design: dose 100 mg/kg, route oral; details: read-out: Drug excretion
[29] = Drug excretion in human feces at 100 mg, po up to 24 hrs by liquid scintillation counting analysis; assay type: ADME, organism-based; details: in vivo; in short: as §2
[30] = Drug excretion in human urine at 100 mg, po up to 96 hrs by liquid scintillation counting analysis; assay type: ADME, organism-based; details: in vivo; in short: as §4
[31] = Drug excretion in human urine at 100 mg, po up to 12 hrs by liquid scintillation counting analysis; assay type: ADME, organism-based; details: in vivo; in short: as §4
[32] = test system: Plasma; test: Drug recovery in human plasma at 100 mg, po by HPLC analysis; assay type: ADME, organism-based; details: in vivo
In short: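 Pooled plasma extracted for metabolite profiling; recovery of radioactivity through sample processing and through Phenyl-Hexyl HPLC column (0.5-min fractions counted by LSC) expressed as % of plasma or sample radioactivity.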

[33] = Drug excretion in human urine at 100 mg, po up to 8 hrs by liquid scintillation counting analysis; assay type: ADME, organism-based; details: in vivo; in short: as §4

## CCN(CC)[14C](=O)C1(c2ccccc2)CC1CN.Cl (stereo not drawn)
[1]
  dose excreted: 40%
[2]
  Drug excretion: 95.4%
[3]
  Drug excretion: 2.83%
[4]
  Drug excretion: 60.8%
[5]
  Cmax: 679 ng.Eq/ml
[6]
  AUCt: 6446.3 ng.Eq.hr/ml
[7]
  Drug excretion: 96.8%
[8]
  Drug excretion: 96.9%
[9]
  Tmax: 4.3 h
[10]
  Drug excretion: 3.65%
[11]
  Drug excretion: 92.2%
[12]
  Drug excretion: 89.3%
[13]
  Drug excretion: 96.5%
[14]
  Drug excretion: 79.6%
[15]
  Drug excretion: 48.5%
[16]
  Drug excretion: 3.65%
[17]
  dose excreted: 63%
[18]
  Drug excretion: 92.1%
[19]
  Drug excretion: 24.8%
[20]
  AUC: 7325.3 ng.Eq.hr/ml
[21]
  Drug excretion: 93.1%
[22]
  t1/2: 7.7 h
[23]
  Drug excretion: 24.8%
[24]
  Drug excretion: 93.3%
[25]
  Drug excretion: 79.4%
[26]
  Drug excretion: 3.27%
[27]
  Drug excretion: 3.62%
[28]
  dose excreted: 63%
[29]
  Drug excretion: 0.407%
[30]
  Drug excretion: 92.8%
[31]
  Drug excretion: 60.8%
[32]
  Drug recovery: 99.1%
[33]
  Drug excretion: 48.5%
